SMILES strings stand for the structures. pKi: −log10 of the molar value. “And” between values parts separate entries of the source, which are not always exact repeats. Equal values may be shown once. Where only a bound is given, the exact number is not on record here.

Experimental findings from ChEMBL document CHEMBL1127058, “The synthesis and biochemical pharmacology of enantiomerically pure methylated oxotremorine derivatives” (J Med Chem, 1993) are described below.

Assay [1] concerns the target T1, Muscarinic acetylcholine receptor M2 (Rattus norvegicus, UniProt P10980).
T1 sequence (P10980 whole entry): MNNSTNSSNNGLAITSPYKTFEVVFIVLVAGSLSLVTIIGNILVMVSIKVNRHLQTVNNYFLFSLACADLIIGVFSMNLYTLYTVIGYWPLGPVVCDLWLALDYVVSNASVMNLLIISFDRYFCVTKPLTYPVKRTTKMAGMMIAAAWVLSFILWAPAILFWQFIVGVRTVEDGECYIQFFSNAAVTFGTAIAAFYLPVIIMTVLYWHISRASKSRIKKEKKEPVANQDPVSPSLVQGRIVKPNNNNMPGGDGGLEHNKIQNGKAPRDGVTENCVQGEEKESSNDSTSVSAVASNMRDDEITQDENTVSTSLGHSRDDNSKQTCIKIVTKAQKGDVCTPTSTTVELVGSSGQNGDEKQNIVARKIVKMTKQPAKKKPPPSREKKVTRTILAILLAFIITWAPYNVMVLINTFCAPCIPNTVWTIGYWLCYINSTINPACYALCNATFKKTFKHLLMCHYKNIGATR
Description: Binding affinity at [3H]CD radiolabeled muscarinic M2 receptor in rat cortex. The assay is classed as tissue-based. The essentials:
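Rat cortex (male Wistar, 200–250 g) homogenized in ice-cold 10 mM Na/K phosphate, pH 7.4, diluted 1:300; ~0.75 mg protein per 2.0 mL. [3H]CD 1 nM, 120 min at 25 °C. Filtration onto PEI-soaked GF/B filters, scintillation counting; Ki from one-site competitive fit.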

In assay [2] the target is T1, Muscarinic acetylcholine receptor M2. Description: Binding affinity at [3H]QNB and GppNHp radiolabeled muscarinic M2 receptor in rat heart. The essentials: (§1)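 Washed rat heart membranes (male Wistar; 4800g pellet, 1:750, 0.15–0.2 mg protein/2.0 mL) in 10 mM NaKPB pH 7.4 with Gpp(NH)p 10 μM final. Filter binding, scintillation counting; apparent Ki from one-site fit.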

The target is the same in assay [3]. The assay can be described thus: Binding affinity at [3H]QNB radiolabeled muscarinic M2 receptor in rat cortex. The assay is classed as tissue-based. The essentials:
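Cortex from male Wistar rats homogenized in 10 mM NaKPB pH 7.4, diluted 1:3000 (~0.1 mg protein/2.0 mL).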

The target is the same in assay [4]. The assay can be described thus: Binding affinity at [3H]QNB radiolabeled muscarinic M2 receptor in rat heart. The essentials: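 Rat heart (male Wistar) minced and Polytron-homogenized in 10 mM NaKPB pH 7.4, spun 4800g 15 min 4 °C, resuspended, gauze-filtered, diluted 1:750 (0.15–0.2 mg protein/2.0 mL). Filtration, scintillation; one-site Ki.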
Assay [5] addresses T2, Muscarinic acetylcholine receptor M1 (Rattus norvegicus, UniProt P08482).
T2 sequence (P08482 whole entry): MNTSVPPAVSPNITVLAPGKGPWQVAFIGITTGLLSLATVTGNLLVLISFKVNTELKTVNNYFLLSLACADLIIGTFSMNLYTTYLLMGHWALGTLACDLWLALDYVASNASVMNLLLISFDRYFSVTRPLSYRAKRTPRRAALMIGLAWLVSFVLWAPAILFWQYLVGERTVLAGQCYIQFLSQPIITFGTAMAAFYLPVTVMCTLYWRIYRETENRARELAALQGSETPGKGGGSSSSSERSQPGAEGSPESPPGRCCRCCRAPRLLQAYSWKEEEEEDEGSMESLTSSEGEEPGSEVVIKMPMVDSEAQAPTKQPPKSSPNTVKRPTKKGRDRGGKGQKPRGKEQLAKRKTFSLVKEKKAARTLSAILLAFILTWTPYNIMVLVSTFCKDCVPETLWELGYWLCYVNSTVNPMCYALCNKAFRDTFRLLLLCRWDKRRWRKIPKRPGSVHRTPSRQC
Description: Binding affinity at [3H]PZ radiolabeled muscarinic M1 receptor in rat cortex. The assay is classed as tissue-based. The essentials:
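Male Wistar rat cerebral cortex homogenate in ice-cold 10 mM NaKPB pH 7.4, diluted 1:400 (~0.55 mg protein/2.0 mL). [3H]PZ 0.1 nM, 60 min at 25 °C. Filtered on PEI-treated GF/B, scintillation read; apparent Ki by one-site nonlinear regression; one or two determinations.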

For assay [6], the target named is T3, Muscarinic acetylcholine receptor M2 (Rattus norvegicus) (UniProt P10980).
T3 sequence (whole entry): T1 sequence (P10980 whole entry)
Description: Relative [3H]QNB and [3H]-CD binding to muscarinic M2 receptor.

Assay [7] addresses T1, Muscarinic acetylcholine receptor M2. The assay can be described thus: Tested for binding affinity to [3H]QNB and GppNHp radiolabeled muscarinic M2 receptor in rat heart. The procedure, abridged: as §1
The target in assay [8] is Muscarinic receptor M1 and M2 (Rattus norvegicus) (UniProt P08482+P10980). Description: Ratio of [3H]QNB+GppNHp/[3H]-QNB. Type of assay: protein assay.
Assay [9] can be described thus: Ratio of [3H]QNB+/[3H]-PZ was determined.
Assay [10] in a line: Ratio of [3H]QNB+GppNHp/[3H]-PZ was determined.

The term pKi denotes −log10 of the Ki, conventionally taken in molar units. As to `CC1CCN(CC#CCN2CCCC2)C1=O` (centres undefined), the pKi in assay [1] is 7.82; in assay [2] it was 5.96; in assay [3], 6.15; in assay [4] it was 7.10; in assay [5], 6.54. In addition, the Ratio in assay [6] turned out to be 48.
With `C[C@H]1CC(=O)N(CC#CC[N+](C)(C)C)C1`, the pKi in [1] is 6.35; in assay [7], less than 4.00; in assay [3], less than 4.00; in [4], 5.72; in assay [5], 3.97. Further, the Ratio in assay [8] is 0.23.
On to `O=C1CCCN1CC#CCN1CCCCC1`, for which the negative-log Ki (pKi) in assay [1] is 7.25; in [2], 6.46; in assay [3], 6.92; in assay [4], 7.15; in [5], 6.89. In addition, the Ratio in [9] came out at 0.54; in [10] it was 2.7; in assay [8], 5; in assay [6], 2.2.
For the compound `C[C@@H]1CC(=O)N(CC#CC[N+](C)(C)C)C1`, the negative logarithm of the Ki (pKi) in assay [1] was 6.01; in assay [2], 4.28; in [3], less than 4.00; in assay [4] it was 4.68; in assay [5], less than 3.96. For the same compound, the Ratio was 5.7 in [10] and 2.4 in [8].
`C[C@H]1CC(=O)N(CC#CCN2CCCC2)C1`: the pKi in assay [1] is 5.82; in assay [2], 5.22; in [3], 5.64; in assay [4], 5.42; in assay [5], 6.29. Also, the Ratio in assay [6] worked out at 1.6.
Consider `C[C@H]1CCN(CC#CCN(C)C)C1=O`, for which the negative logarithm of the Ki (pKi) in assay [1] is 6.20; in [2], 4.52; in assay [3], less than 4.00; in [4], 4.68; in assay [5], 2.97. The Ratio in [8] was determined as 1.4.
`C[C@H]1CCN(CC#CCN2CCCC2)C1=O`: the pKi is 7.26 in [1]; 5.48 in [2]; 5.54 in assay [3]; 6.96 in [4]; 5.66 in [5]. The Ratio in [10] turned out to be 1.5; in [8], 32.
On to `CC(=O)N(C)C(C)C#CCN1CCCC1` (centres undefined), for which the negative logarithm of the Ki (pKi) in [1] is 8.40; in [7], 6.74; in [3], 7.10; in assay [4], 7.15; in [5], 7.40. Also, the Ratio in [8] was 2.5 and 5.1 and 1.8; in [6], 19.5.
With `CN(C)CC#CCN1CCCC1=O`, the pKi was 8.20 in assay [1]; 5.80 in assay [2]; 5.54 in assay [3]; 7.15 in assay [4]; 5.17 in assay [5]. Also, in assay [6], the Ratio came out at 460.
As to `C[C@H]1CC(=O)N(CC#CCN(C)C)C1`, the negative logarithm of the Ki (pKi) in assay [1] was less than 5.00; in [2] it was less than 4.00; in [3], 3.82; in assay [4] it was less than 4.00; in assay [5] it was 4.82. In [8], the Ratio is greater than 100.
For the compound `O=C1CCCN1CC#CCN1CCCC1` [OXOTREMORINE], the negative logarithm of the Ki (pKi) in assay [1] was 9.30; in assay [2] it was 6.80; in assay [3], 7.22; in assay [4], 8.30; in assay [5], 6.92.
Consider `C[N+](C)(C)CC#CCN1CCCC1=O` [OXOTREMORINE METHIODIDE], for which the pKi was 9.11 in [1]; 5.82 in [2]; 6.04 in assay [3]; 7.22 in assay [4]; 5.92 in assay [5]. Also, in [6], the Ratio is 1200.
For `C[C@@H]1CCN(CC#CCN(C)C)C1=O`, the pKi was 7.15 in assay [1]; 5.03 in [2]; 5.05 in [3]; 6.62 in assay [4]; 5.17 in [5]. In assay [6], the Ratio stood at 125.
On to `C[C@@H]1CC(=O)N(CC#CCN2CCCC2)C1`, for which the pKi in [1] was 5.60; in assay [2], 4.57; in assay [3], 5.33; in assay [4] it was 4.89; in assay [5], 5.89. For the same compound, the Ratio in [10] came to 21; in assay [8] it was 2; in [6], 1.9.
Take `C[C@@H]1CC(=O)N(CC#CCN(C)C)C1`: the pKi in assay [1] was less than 5.00; in assay [2], less than 4.00; in [3], less than 3.00; in assay [4], less than 4.00; in [5], less than 4.00. Further, in assay [8], the Ratio is greater than 100.
With `CC1CCN(CC#CCN(C)C)C1=O` (centres undefined), the negative logarithm of the Ki (pKi) is 6.59 in assay [1]; 4.89 in assay [2]; 4.66 in assay [3]; 5.89 in [4]; 3.67 in assay [5]. In assay [6], the Ratio worked out at 85.
Turning to `C[C@@H]1CCN(CC#CCN2CCCC2)C1=O`, the negative-log Ki (pKi) is 7.64 in assay [1]; 6.37 in [2]; 6.37 in [3]; 7.05 in assay [4]; 6.60 in assay [5]. Also, in assay [6], the Ratio came to 19.
